Experimental data pooled from the literature.
Compare with care: the assays were run in different laboratories.
CDPK1: Calcium-dependent protein kinase 1 (CDPK1, Plasmodium falciparum, UniProt P62344)
P2RY14: P2Y purinoceptor 14 (P2RY14, Homo sapiens, UniProt Q15391)
Nuclear receptor subfamily 4 group A member 2: Nuclear receptor subfamily 4 group A member 2 (Homo sapiens, UniProt P43354)

SMILES | target | assay | system | conditions | measurement | value
C1=C/COCc2cc(ccc2OCCN2CCCC2)Nc2nccc(n2)-c2cccc(c2)COC/1 | CDPK1 | binding |  | 0.1 µM | remaining binding | 36%
COC(=O)[C@H](Cc1c[nH]c2ccccc12)NC(=O)COc1ccc(C)cc1 | P2RY14 | cAMP, antagonist | HEK293 | 0.1 µM | inhibition | -20%
Cc1cc(O)c(-c2ccc([C@@H](C)CN(C)C)cc2)c2c1[nH]c(=O)c1sccc12 | Mitogen-activated protein kinase kinase kinase 1 (MAP3K1, Homo sapiens, UniProt Q13233) | enzyme activity, inhibitor |  | 0.1 µM | inhibition | 4.39%
CN1C(C(=O)Nc2ccccn2)=C(O)c2sc(Cl)cc2S1(=O)=O | Nuclear receptor subfamily 4 group A member 2 | thermal stability, DSF |  | 100 µM | ΔTm | 0.18 °C
COc1ccc2oc(-c3ccc4nc(N)oc4c3)c/c(=N\c3ccccc3NC(=O)CCN)c2c1 | TGF-beta receptor type-1 (TGFBR1, Homo sapiens, UniProt P36897) | binding |  | 1 µM | remaining binding | 111%
O=C(N[C@@H](Cc1c[nH]c2ccccc12)C(=O)O)c1ccco1 | P2RY14 | cAMP, antagonist | HEK293 | 0.1 µM | inhibition | 73.6%
CCN1CCN(c2cc(N3CCN(CC)CC3)nc(NCCNc3ccnc4cc(Cl)ccc34)n2)CC1 | Nuclear receptor subfamily 4 group A member 2 | thermal stability, DSF |  | 100 µM | ΔTm | -0.12 °C
COc1ccc(OCC(=O)N[C@@H](Cc2c[nH]c3ccccc23)C(=O)OC(C)C)cc1 | P2RY14 | cAMP, antagonist | HEK293 | 0.1 µM | inhibition | 85.6%
CCCCC(=O)Nc1ccc(-c2ccc3ncn(CCC)c(=O)c3c2)cn1 | CDPK1 | binding, competition with immobilised ligand |  | 0.5 µM | remaining binding | 100%
